# Results reported in ChEMBL document CHEMBL1821649, “Synthesis, characterization of some benzazoles bearing pyridine moiety: search for novel anticancer agents” (2011).
# What was measured:
# Type in all cases: functional
# HCC 2998 = experiment: Antitumor activity against human HCC2998 cells after 48 hrs by SRB assay; details: HCC 2998, 48 h; for CC50: read-out: LC50 (the source's name)
# Summary of the method: (§1)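 NCI-60 human tumour cell panel run under the National Cancer Institute Drug Evaluation Branch protocol. Compounds passing a single-dose prescreen were retested on all lines at five 10-fold dilutions. Growth was expressed as percent growth of treated cells. Response parameters were GI50 (molar concentration giving 50% growth inhibition), TGI (total growth inhibition) and LC50 (median lethal concentration).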
# NCI-H226 = experiment: Antitumor activity against human NCI-H226 cells after 48 hrs by SRB assay; details: NCI-H226, 48 h; for CC50: read-out: LC50 (the source's name); summary of the method: as §1
# NCI-H23 = experiment: Antitumor activity against human NCI-H23 cells after 48 hrs by SRB assay; details: NCI-H23, 48 h; summary of the method: as §1
# HOP-62 = experiment: Antitumor activity against human HOP62 cells after 48 hrs by SRB assay; details: HOP-62, 48 h; for CC50: read-out: LC50 (the source's name); summary of the method: as §1
# HOP-92 = experiment: Antitumor activity against human HOP92 cells after 48 hrs by SRB assay; details: HOP-92, 48 h; summary of the method: as §1
# SR = experiment: Antitumor activity against human SR cells after 48 hrs by SRB assay; summary of the method: as §1
# OVCAR-4 = experiment: Antitumor activity against human OVCAR4 cells after 48 hrs by SRB assay; details: OVCAR-4, 48 h; for CC50: read-out: LC50 (the source's name); summary of the method: as §1
# OVCAR-3 = experiment: Antitumor activity against human OVCAR3 cells after 48 hrs by SRB assay; details: OVCAR-3, 48 h; for CC50: read-out: LC50 (the source's name); summary of the method: as §1
# OVCAR-8 = experiment: Antitumor activity against human OVCAR8 cells after 48 hrs by SRB assay; details: OVCAR-8, 48 h; summary of the method: as §1
# IGROV-1 = experiment: Antitumor activity against human IGROV1 cells after 48 hrs by SRB assay; details: IGROV-1, 48 h; summary of the method: as §1
# SK-OV-3 = experiment: Antitumor activity against human SKOV3 cells after 48 hrs by SRB assay; details: SK-OV-3, 48 h; summary of the method: as §1
# SK-MEL-28 = experiment: Antitumor activity against human SK-MEL-28 cells after 48 hrs by SRB assay; details: SK-MEL-28, 48 h; summary of the method: as §1
# UACC-62 = experiment: Antitumor activity against human UACC62 cells after 48 hrs by SRB assay; details: UACC-62, 48 h
# Summary of the method: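 NCI-60 human cancer cell line panel run under the NCI Drug Evaluation Branch protocol. Compounds were first screened at a single dose. Those meeting preset inhibition thresholds were retested at five 10-fold dilutions. Output was percent growth of treated cells, given as % growth inhibition. GI50, TGI and LC50 values were derived from the five-dose data.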
# A498 = experiment: Antitumor activity against human A498 cells after 48 hrs by SRB assay; details: A498, 48 h; for CC50: read-out: LC50 (the source's name); summary of the method: as §1
# DU-145 = experiment: Antitumor activity against human DU145 cells after 48 hrs by SRB assay; details: DU-145, 48 h; for CC50: read-out: LC50 (the source's name); summary of the method: as §1
# MCF7 = experiment: Antitumor activity against human MCF7 cells after 48 hrs by SRB assay; details: MCF7, 48 h; for CC50: read-out: LC50 (the source's name); summary of the method: as §1
# MDA-MB-231 = experiment: Antitumor activity against human MDA-MB-231 cells after 48 hrs by SRB assay; details: MDA-MB-231, 48 h; for CC50: read-out: LC50 (the source's name); summary of the method: as §1
# [1] = Antitumor activity against human Hs 578T cells after 48 hrs by SRB assay; details: for CC50: read-out: LC50 (the source's name); summary of the method: as §1
# BT-549 = experiment: Antitumor activity against human BT549 cells after 48 hrs by SRB assay; details: BT-549, 48 h; for CC50: read-out: LC50 (the source's name); summary of the method: as §1
# [2] = Antitumor activity against human […] cells after 48 hrs by SRB assay; details: for CC50: read-out: LC50 (the source's name); summary of the method: as §1
# RXF 393 = experiment: Antitumor activity against human RXF393 cells after 48 hrs by SRB assay; details: RXF 393, 48 h; for CC50: read-out: LC50 (the source's name); summary of the method: as §1
# SF-539 = experiment: Antitumor activity against human SF539 cells after 48 hrs by SRB assay; details: SF-539, 48 h; for CC50: read-out: LC50 (the source's name); summary of the method: as §1
# SF-295 = experiment: Antitumor activity against human SF295 cells after 48 hrs by SRB assay; details: SF-295, 48 h; for CC50: read-out: LC50 (the source's name); summary of the method: as §1
# KM12 = experiment: Antitumor activity against human KM12 cells after 48 hrs by SRB assay; details: KM12, 48 h; for CC50: read-out: LC50 (the source's name); summary of the method: as §1
# PC-3 = experiment: Antitumor activity against human PC3 cells after 48 hrs by SRB assay; details: PC-3, 48 h; summary of the method: as §1
smiles,measurement,setting,value
Cc1cc2nc(-c3c(N)ncc(C#N)c3-c3ccc(Cl)cc3)[nH]c2cc1C,GI50,HCC 2998,20.9 µM
same,TGI,HCC 2998,> 100 µM
same,CC50,HCC 2998,> 100 µM
same,GI50,NCI-H226,15 µM
same,TGI,NCI-H226,46.3 µM
same,CC50,NCI-H226,100 µM
same,GI50,NCI-H23,8.1 µM
same,LC50,NCI-H23,99.7 µM
same,TGI,NCI-H23,30.7 µM
same,GI50,HOP-62,6.36 µM
same,TGI,HOP-62,21.7 µM
same,CC50,HOP-62,55.9 µM
same,GI50,HOP-92,0.275 µM
same,LC50,HOP-92,44.2 µM
same,TGI,HOP-92,5.23 µM
same,GI50,SR,28.7 µM
same,LC50 (median lethal concentration),SR,> 100 µM
same,TGI,SR,> 100 µM
same,GI50,OVCAR-4,4.4 µM
same,TGI,OVCAR-4,25.4 µM
same,CC50,OVCAR-4,> 100 µM
same,GI50,OVCAR-3,13.9 µM
same,TGI,OVCAR-3,76 µM
same,CC50,OVCAR-3,> 100 µM
same,GI50,OVCAR-8,4.53 µM
same,LC50 (median lethal concentration),OVCAR-8,> 100 µM
same,TGI,OVCAR-8,29.6 µM
same,GI50,IGROV-1,18.7 µM
same,LC50,IGROV-1,> 100 µM
same,TGI,IGROV-1,> 100 µM
same,GI50,SK-OV-3,11.9 µM
same,LC50,SK-OV-3,65.1 µM
same,TGI,SK-OV-3,27.9 µM
same,GI50,SK-MEL-28,5.8 µM
same,LC50 (median lethal concentration),SK-MEL-28,> 100 µM
same,TGI,SK-MEL-28,40.2 µM
same,GI50,UACC-62,11 µM
same,LC50,UACC-62,> 100 µM
same,TGI,UACC-62,53.2 µM
same,GI50,A498,11.8 µM
same,TGI,A498,59.2 µM
same,CC50,A498,> 100 µM
same,GI50,DU-145,5.68 µM
same,TGI,DU-145,27.1 µM
same,CC50,DU-145,93.1 µM
same,GI50,MCF7,9.34 µM
same,TGI,MCF7,> 100 µM
same,CC50,MCF7,> 100 µM
same,GI50,MDA-MB-231,10.5 µM
same,TGI,MDA-MB-231,44.2 µM
same,CC50,MDA-MB-231,> 100 µM
same,GI50,[1],12 µM
same,TGI,[1],> 100 µM
same,CC50,[1],> 100 µM
same,GI50,BT-549,37.6 µM
same,TGI,BT-549,> 100 µM
same,CC50,BT-549,> 100 µM
same,GI50,[2],19.8 µM
same,TGI,[2],84.2 µM
same,CC50,[2],> 100 µM
same,GI50,RXF 393,3.18 µM
same,TGI,RXF 393,13.7 µM
same,CC50,RXF 393,42.6 µM
same,GI50,SF-539,2.07 µM
same,TGI,SF-539,5.78 µM
same,CC50,SF-539,27 µM
same,GI50,SF-295,10 µM
same,TGI,SF-295,27.5 µM
same,CC50,SF-295,75.6 µM
same,GI50,KM12,14.8 µM
same,TGI,KM12,> 100 µM
same,CC50,KM12,> 100 µM
COc1ccc(-c2c(C#N)cnc(N)c2-c2nc3cc(C)c(C)cc3[nH]2)cc1,GI50,HCC 2998,11 µM
same,TGI,HCC 2998,> 100 µM
same,CC50,HCC 2998,> 100 µM
same,GI50,NCI-H226,16.4 µM
same,TGI,NCI-H226,> 100 µM
same,CC50,NCI-H226,> 100 µM
same,GI50,NCI-H23,5.37 µM
same,LC50,NCI-H23,> 100 µM
same,TGI,NCI-H23,33.3 µM
same,GI50,HOP-62,3.65 µM
same,TGI,HOP-62,14.4 µM
same,CC50,HOP-62,45.2 µM
same,GI50,HOP-92,2.65 µM
same,LC50,HOP-92,> 100 µM
same,TGI,HOP-92,16.3 µM
same,GI50,SR,5.64 µM
same,LC50 (median lethal concentration),SR,> 100 µM
same,TGI,SR,> 100 µM
same,GI50,OVCAR-4,22.5 µM
same,TGI,OVCAR-4,> 100 µM
same,CC50,OVCAR-4,> 100 µM
same,GI50,OVCAR-3,14.8 µM
same,TGI,OVCAR-3,30.4 µM
same,CC50,OVCAR-3,62.2 µM
same,GI50,OVCAR-8,5.2 µM
same,LC50 (median lethal concentration),OVCAR-8,> 100 µM
same,TGI,OVCAR-8,26.8 µM
same,GI50,IGROV-1,16 µM
same,LC50,IGROV-1,> 100 µM
same,TGI,IGROV-1,> 100 µM
same,GI50,SK-OV-3,4.84 µM
same,LC50,SK-OV-3,59.6 µM
same,TGI,SK-OV-3,18.4 µM
same,GI50,SK-MEL-28,17.2 µM
same,LC50 (median lethal concentration),SK-MEL-28,> 100 µM
same,TGI,SK-MEL-28,> 100 µM
same,GI50,UACC-62,72.2 µM
same,LC50,UACC-62,> 100 µM
same,TGI,UACC-62,> 100 µM
same,GI50,A498,10.7 µM
same,TGI,A498,63.6 µM
same,CC50,A498,> 100 µM
same,GI50,PC-3,8.86 µM
same,GI50,DU-145,6.92 µM
same,TGI,DU-145,23.8 µM
same,CC50,DU-145,61.8 µM
same,GI50,MCF7,6.34 µM
same,TGI,MCF7,> 100 µM
same,CC50,MCF7,> 100 µM
same,GI50,MDA-MB-231,8.28 µM
same,TGI,MDA-MB-231,> 100 µM
same,CC50,MDA-MB-231,> 100 µM
same,GI50,[1],5.87 µM
same,TGI,[1],> 100 µM
same,CC50,[1],> 100 µM
same,GI50,BT-549,30.6 µM
same,TGI,BT-549,> 100 µM
same,CC50,BT-549,> 100 µM
same,GI50,[2],9.8 µM
same,TGI,[2],65.7 µM
same,CC50,[2],> 100 µM
same,GI50,RXF 393,6.68 µM
same,TGI,RXF 393,20.4 µM
same,CC50,RXF 393,54.1 µM
same,GI50,SF-539,11.5 µM
same,TGI,SF-539,41.9 µM
same,CC50,SF-539,> 100 µM
same,GI50,SF-295,6.41 µM
same,TGI,SF-295,23.4 µM
same,CC50,SF-295,68.2 µM
same,GI50,KM12,3.47 µM
same,TGI,KM12,> 100 µM
same,CC50,KM12,> 100 µM
